Calls of active or inactive are those of the source. The rule behind the calls is not given here.
Columns and labels:
[1] = system: T47D; assay: Inhibition of PR-A mRNA gene expression in human T47D cells at 100 nM by syber green assay; type: functional
Outline: (§1)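 T47D cells plated at 80,000/well without antibiotics two days before Oligofectamine transfection with agRNA duplex (25 or 100 nM final); medium changed at 24 h, harvest day 5 unless stated otherwise. TRIzol total RNA; PR mRNA by real-time PCR with SYBR Green: 50 °C 2 min, 95 °C 10 min, 40 cycles 95 °C 15 s/60 °C 1 min.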

[2] = system: T47D; assay: Inhibition of PR-B mRNA gene expression in human T47D cells at 100 nM by syber green assay; type: functional
Outline: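 T47D cells in RPMI-1640 with 10% FBS, NEAA, insulin, 37 °C, 5% CO2. Plated two days before transfection without antibiotics. Oligofectamine-mediated duplex RNA transfection at 100 nM final, medium changed at 24 h, harvest five days post-transfection. Total RNA extracted with TRIzol. hPR mRNA quantified by SYBR Green qPCR: 50 °C 2 min, 95 °C 10 min, then 40 cycles of 95 °C 15 s / 60 °C 1 min.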

[3] = system: T47D; assay: Cytotoxicity against human T47D cells assessed as effect on cellular morphology; type: cell-based
[4] = system: T47D; assay: Effect of DNA methylation at (+353) CpG site near PR-B transcription start site (-13) in human T47D cells by sodium bisulfite sequencing analysis; type: functional, cell-based
Outline: (§2)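 T47D cells grown in RPMI-1640 with 10% FBS, 0.5% NEAA, insulin and P/S at 37 °C, 5% CO2. They were plated at 80,000 cells/well 2 days before lipid transfection with 25 nM or 100 nM duplex, with medium changed at 24 h. Cells were harvested 5 days post-transfection. 100 ng bisulfite-treated DNA was PCR-amplified, and products were TA-cloned. 5–15 colonies per plate were sequenced.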

[5] = system: T47D; assay: Effect of DNA methylation at (+20) CpG site near PR-B transcription start site (-13) in human T47D cells by sodium bisulfite sequencing analysis; type: functional, cell-based; outline: as §2
[6] = system: T47D; assay: Effect of DNA methylation at (+295) CpG site near PR-B transcription start site (-13) in human T47D cells by sodium bisulfite sequencing analysis; type: functional, cell-based; outline: as §2
[7] = system: T47D; assay: Effect of DNA methylation at (+112) CpG site near PR-B transcription start site (-13) in human T47D cells by sodium bisulfite sequencing analysis; type: functional, cell-based; outline: as §2
[8] = system: T47D; assay: Effect of DNA methylation at (+356) CpG site near PR-B transcription start site (-13) in human T47D cells by sodium bisulfite sequencing analysis; type: functional, cell-based; outline: as §2
[9] = system: T47D; assay: Effect of DNA methylation at (+267) CpG site near PR-B transcription start site (-13) in human T47D cells by sodium bisulfite sequencing analysis; type: functional, cell-based; outline: as §2
[10] = system: T47D; assay: Effect of DNA methylation at (+45) CpG site near PR-B transcription start site (-13) in human T47D cells by sodium bisulfite sequencing analysis; type: functional, cell-based
Outline: (§3)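 T47D cells (RPMI-1640, 10% FBS, NEAA, insulin; 37 °C, 5% CO2) transfected with agRNA duplexes via Oligofectamine, medium changed at 24 h. Genomic DNA bisulphite-treated, regions around AR and hPR-B start sites PCR-amplified (HotStarTaq, 100 ng treated DNA), gel-purified, TOPO TA cloned; 5–15 colonies per plate miniprepped and sequenced.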

[11] = system: T47D; assay: Effect of DNA methylation at (+166) CpG site near PR-B transcription start site (-13) in human T47D cells by sodium bisulfite sequencing analysis; type: functional, cell-based; outline: as §2
[12] = system: T47D; assay: Inhibition of PR-A gene expression in human T47D cells at 25 nM by syber green assay in presence of 10 nM estradiol; type: functional, cell-based
[13] = system: T47D; assay: Effect of DNA methylation at (+398) CpG site near PR-B transcription start site (-13) in human T47D cells by sodium bisulfite sequencing analysis; type: functional, cell-based; outline: as §2
[14] = system: T47D; assay: Effect of DNA methylation at (-23) CpG site near PR-B transcription start site (-13) in human T47D cells by sodium bisulfite sequencing analysis; type: functional, cell-based; outline: as §3
[15] = system: T47D; assay: Effect of DNA methylation at (+190) CpG site near PR-B transcription start site (-13) in human T47D cells by sodium bisulfite sequencing analysis; type: functional, cell-based; outline: as §2
[16] = system: T47D; assay: Inhibition of PR-B gene expression in human T47D cells at 25 nM by syber green assay; type: functional; outline: as §1
[17] = system: T47D; assay: Effect of DNA methylation at (+362) CpG site near PR-B transcription start site (-13) in human T47D cells by sodium bisulfite sequencing analysis; type: functional, cell-based; outline: as §2
[18] = system: T47D; assay: Effect of DNA methylation at (+337) CpG site near PR-B transcription start site (-13) in human T47D cells by sodium bisulfite sequencing analysis; type: functional, cell-based; outline: as §2
[19] = system: T47D; assay: Effect of DNA methylation at (+173) CpG site near PR-B transcription start site (-13) in human T47D cells by sodium bisulfite sequencing analysis; type: functional, cell-based; outline: as §2
[20] = system: T47D; assay: Effect of DNA methylation at (+149) CpG site near PR-B transcription start site (-13) in human T47D cells by sodium bisulfite sequencing analysis; type: functional, cell-based; outline: as §2
[21] = system: T47D; assay: Effect of DNA methylation at (-75) CpG site near PR-B transcription start site (-13) in human T47D cells by sodium bisulfite sequencing analysis; type: functional, cell-based; outline: as §3
[22] = system: T47D; assay: Effect of DNA methylation at (+319) CpG site near PR-B transcription start site (-13) in human T47D cells by sodium bisulfite sequencing analysis; type: functional, cell-based; outline: as §2
[23] = system: T47D; assay: Effect of DNA methylation at (-46) CpG site near PR-B transcription start site (-13) in human T47D cells by sodium bisulfite sequencing analysis; type: functional, cell-based; outline: as §3
[24] = system: T47D; assay: Effect of DNA methylation at (+379) CpG site near PR-B transcription start site (-13) in human T47D cells by sodium bisulfite sequencing analysis; type: functional, cell-based; outline: as §2
[25] = system: T47D; assay: Effect of DNA methylation at (-112) CpG site near PR-B transcription start site (-13) in human T47D cells by sodium bisulfite sequencing analysis; type: functional, cell-based; outline: as §3
[26] = system: T47D; assay: Inhibition of PR-A gene expression in human T47D cells at 25 nM by syber green assay; type: functional; outline: as §1
[27] = system: T47D; assay: Effect of DNA methylation at (+41) CpG site near PR-B transcription start site (-13) in human T47D cells by sodium bisulfite sequencing analysis; type: functional, cell-based; outline: as §2
[28] = system: T47D; assay: Effect of DNA methylation at (+216) CpG site near PR-B transcription start site (-13) in human T47D cells by sodium bisulfite sequencing analysis; type: functional, cell-based; outline: as §2
[29] = system: T47D; assay: Effect of DNA methylation at (+107) CpG site near PR-B transcription start site (-13) in human T47D cells by sodium bisulfite sequencing analysis; type: functional, cell-based; outline: as §2
[30] = system: T47D; assay: Effect of DNA methylation at (+335) CpG site near PR-B transcription start site (-13) in human T47D cells by sodium bisulfite sequencing analysis; type: functional, cell-based; outline: as §2
[31] = system: T47D; assay: Effect of DNA methylation at (+125) CpG site near PR-B transcription start site (-13) in human T47D cells by sodium bisulfite sequencing analysis; type: functional, cell-based; outline: as §2
[32] = system: T47D; assay: Inhibition of PR-B gene expression in human T47D cells at 25 nM by syber green assay in presence of 10 nM estradiol; type: functional, cell-based
[33] = system: T47D; assay: Effect of DNA methylation at (+225) CpG site near PR-B transcription start site (-13) in human T47D cells by sodium bisulfite sequencing analysis; type: functional, cell-based; outline: as §2
[34] = system: T47D; assay: Effect of DNA methylation at (+162) CpG site near PR-B transcription start site (-13) in human T47D cells by sodium bisulfite sequencing analysis; type: functional, cell-based; outline: as §2

How did the inhibition at 0.1 µM [1] turn out when `Cc1cn([C@H]2C[C@H](OP(=O)(O)OC[C@H]3O[C@@H](n4cc(C)c(=O)[nH]c4=O)C[C@@H]3O)[C@@H](COP(=O)(O)O[C@H]3[C@@H](O)[C@H](n4ccc(N)nc4=O)O[C@@H]3COP(=O)(O)O[C@H]3[C@@H](O)[C@H](n4ccc(N)nc4=O)O[C@@H]3COP(=O)(O)O[C@H]3[C@@H](O)[C@H](n4cnc5c(N)ncnc54)O[C@@H]3COP(=O)(O)O[C@H]3[C@@H](O)[C@H](n4ccc(N)nc4=O)O[C@@H]3COP(=O)(O)O[C@H]3[C@@H](O)[C@H](n4cnc5c(N)ncnc54)O[C@@H]3COP(=O)(O)O[C@H]3[C@@H](O)[C@H](n4ccc(N)nc4=O)O[C@@H]3COP(=O)(O)O[C@H]3[C@@H](O)[C@H](n4ccc(N)nc4=O)O[C@@H]3COP(=O)(O)O[C@H]3[C@@H](O)[C@H](n4ccc(=O)[nH]c4=O)O[C@@H]3COP(=O)(O)O[C@H]3[C@@H](O)[C@H](n4cnc5c(=O)[nH]c(N)nc54)O[C@@H]3COP(=O)(O)O[C@H]3[C@@H](O)[C@H](n4cnc5c(N)ncnc54)O[C@@H]3COP(=O)(O)O[C@H]3[C@@H](O)[C@H](n4ccc(N)nc4=O)O[C@@H]3COP(=O)(O)O[C@H]3[C@@H](O)[C@H](n4ccc(N)nc4=O)O[C@@H]3COP(=O)(O)O[C@H]3[C@@H](O)[C@H](n4cnc5c(=O)[nH]c(N)nc54)O[C@@H]3COP(=O)(O)O[C@H]3[C@@H](O)[C@H](n4ccc(N)nc4=O)O[C@@H]3COP(=O)(O)O[C@H]3[C@@H](O)[C@H](n4ccc(=O)[nH]c4=O)O[C@@H]3COP(=O)(O)O[C@H]3[C@@H](O)[C@H](n4ccc(N)nc4=O)O[C@@H]3COP(=O)(O)O[C@H]3[C@@H](O)[C@H](n4ccc(=O)[nH]c4=O)O[C@@H]3COP(=O)(O)O[C@H]3[C@@H](O)[C@H](n4ccc(N)nc4=O)O[C@@H]3COP(=O)(O)O[C@H]3[C@@H](O)[C@H](n4ccc(=O)[nH]c4=O)O[C@@H]3CO)O2)c(=O)[nH]c1=O` was run?
Its inhibition at 0.1 µM is less than 20%.

What about the inhibition at 0.1 µM [2] of the same compound?
The inhibition at 0.1 µM was less than 20%.

And the Activity [3]?
Its Activity is “Non-toxic”.

Which results are given for `Cc1cn(CC(=O)N(CCNC(=O)CN(CCNC(=O)CN(CCNC(=O)CN(CCNC(=O)CN(CCNC(=O)CN(CCNC(=O)CN(CCNC(=O)CN(CCNC(=O)CN(CCNC(=O)CN(CCNC(=O)CN(CCNC(=O)CN(CCNC(=O)CN(CCNC(=O)CN(CCNC(=O)CN(CCNC(=O)CN(CCNC(=O)CN(CCNC(=O)CN(CCNC(=O)CN(CCNC(=O)CN(CCNC(=O)CN)C(=O)Cn2cnc3c(N)ncnc32)C(=O)Cn2cnc3c(N)ncnc32)C(=O)Cn2cnc3c(=O)[nH]c(N)nc32)C(=O)Cn2ccc(N)nc2=O)C(=O)Cn2ccc(=O)[nH]c2=O)C(=O)Cn2cnc3c(=O)[nH]c(N)nc32)C(=O)Cn2ccc(=O)[nH]c2=O)C(=O)Cn2ccc(N)nc2=O)C(=O)Cn2ccc(=O)[nH]c2=O)C(=O)Cn2cnc3c(=O)[nH]c(N)nc32)C(=O)Cn2cnc3c(=O)[nH]c(N)nc32)C(=O)Cn2ccc(N)nc2=O)C(=O)Cn2ccc(N)nc2=O)C(=O)Cn2cnc3c(N)ncnc32)C(=O)Cn2cnc3c(=O)[nH]c(N)nc32)C(=O)Cn2ccc(=O)[nH]c2=O)C(=O)Cn2ccc(N)nc2=O)C(=O)Cn2ccc(N)nc2=O)C(=O)Cn2cnc3c(N)ncnc32)CC(=O)NCCN(CC(=O)NCC(=O)O)C(=O)Cn2cc(C)c(=O)[nH]c2=O)c(=O)[nH]c1=O`?
Activity [4]: inactive; Activity [5]: inactive; Activity [6]: inactive; Activity [7]: inactive; Activity [8]: inactive; Activity [9]: inactive; Activity [10]: inactive; inhibition at 0.1 µM [1]: 100%; Activity [11]: inactive; inhibition [12]: Active; Activity [13]: inactive; Activity [14]: inactive; Activity [15]: inactive; inhibition at 0.025 µM [16]: 80%; Activity [17]: inactive; Activity [18]: inactive; Activity [19]: inactive; Activity [20]: inactive; Activity [21]: inactive; inhibition at 0.1 µM [2]: 100%; Activity [22]: inactive; Activity [23]: inactive; Activity [24]: inactive; Activity [25]: inactive; inhibition at 0.025 µM [26]: 72%; Activity [27]: inactive; Activity [28]: inactive; Activity [29]: inactive; Activity [30]: inactive; Activity [31]: inactive; inhibition [32]: Active; Activity [33]: inactive; Activity [34]: inactive

Reference: ChEMBL document CHEMBL1250442, “Inhibiting gene expression at transcription start sites in chromosomal DNA with antigene RNAs” (Nat Chem Biol, 2005)
